Experimental findings from PubChem BioAssay are described below.

The source made the active and inactive calls.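 Rule for the calls, unless noted: active = mean duplicate potentiation above the buffer control mean plus 5 SD of buffer wells; inactive = the rest.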

The nature of test [1]: thallium flux activation in parental CHO cells, counter-screen for KCNQ1 potentiator project (AID 493006;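 active = duplicate-averaged activation above buffer control mean plus 5 SD of those controls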). The conditions noted are these: parental CHO-K1 cells, FluxOR thallium flux, at 10 µM; active compounds read high. The method, boiled down:
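Assay system: Untransfected host CHO-K1 cells with FluxOR thallium dye | Probe or stimulus: Potassium/thallium depolarization pulse | Schedule: Overnight 37 °C plating, 90 min RT dye, 20 min compound | Detection: Kinetic thallium-flux fluorescence | Read-out: Max-minus-min fluorescence over baseline, percent of buffer-to-R-L3 span | Benchmarks: Low control buffer, high control R-L3 activator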

Test [2] addresses Potassium voltage-gated channel subfamily KQT member 1 (Homo sapiens) (UniProt P51787). In words: KCNQ1 potassium channel potentiators, confirmation, FluxOR thallium flux, CHO cells, duplicates (AID 493007;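 active = potentiation averaged over duplicate wells exceeding buffer-only control mean by more than 3 SD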;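 for outcome: cells depolarized by a potassium plus thallium sulfate stimulus after compound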). The settings on record: KCNQ1 cell line, FluxOR thallium flux fluorescence, at 10 µM; active compounds read high, % of reference activator effect, buffer zero. The method, boiled down:
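Material: KCNQ1-expressing CHO cell line; Incubation: FluxOR dye loading 90 min, compound exposure 20 min, room temperature; Detection: FluxOR Tl+ flux fluorescence, 10 s baseline plus 110 s recording; Read-out: percent activation between buffer and R-L3 responses; Control set: buffer-only wells as 0% and R-L3 activator as 100%; Replication: duplicate wells per compound.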

The target in test [3] is Potassium voltage-gated channel subfamily KQT member 2 (Rattus norvegicus) (UniProt O88943). In words: rat KCNQ2 channel potentiation, selectivity assay for KCNQ1 potentiator project, KCNQ2-CHO-K1 cells (AID 493009).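 Note: assay conditions were tuned for KCNQ1 rather than KCNQ2 modulators; signal is max minus min fluorescence divided by baseline after thallium stimulus.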 The settings on record: FluxOR thallium flux fluorescence, at 10 µM; active compounds read high, scaled: buffer 0, activator control 100.
Chain of Potassium voltage-gated channel subfamily KQT member 2 (Rattus norvegicus) (O88943 whole entry, looked up): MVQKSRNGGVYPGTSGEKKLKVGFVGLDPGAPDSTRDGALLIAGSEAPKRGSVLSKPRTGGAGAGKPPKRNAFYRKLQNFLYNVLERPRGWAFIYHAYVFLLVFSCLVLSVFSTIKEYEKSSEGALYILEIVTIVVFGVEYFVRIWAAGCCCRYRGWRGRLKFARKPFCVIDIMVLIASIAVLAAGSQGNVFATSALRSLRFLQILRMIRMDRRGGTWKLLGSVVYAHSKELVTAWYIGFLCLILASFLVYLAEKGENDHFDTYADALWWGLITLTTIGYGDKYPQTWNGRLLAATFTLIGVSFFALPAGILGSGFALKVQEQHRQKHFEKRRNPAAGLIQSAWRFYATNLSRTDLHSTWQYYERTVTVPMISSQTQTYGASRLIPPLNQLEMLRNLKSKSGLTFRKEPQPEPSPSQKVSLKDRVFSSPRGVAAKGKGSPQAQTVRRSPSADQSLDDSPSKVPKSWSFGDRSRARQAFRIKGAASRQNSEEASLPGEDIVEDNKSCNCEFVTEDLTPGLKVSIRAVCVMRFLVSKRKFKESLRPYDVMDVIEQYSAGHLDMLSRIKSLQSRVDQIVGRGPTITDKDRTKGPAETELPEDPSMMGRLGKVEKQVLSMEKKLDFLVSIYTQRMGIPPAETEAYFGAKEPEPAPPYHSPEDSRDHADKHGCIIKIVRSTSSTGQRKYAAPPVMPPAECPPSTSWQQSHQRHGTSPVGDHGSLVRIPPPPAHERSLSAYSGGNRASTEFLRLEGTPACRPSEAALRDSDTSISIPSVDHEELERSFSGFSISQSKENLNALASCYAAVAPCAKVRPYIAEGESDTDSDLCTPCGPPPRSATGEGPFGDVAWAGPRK
Test [4] has as its target Potassium voltage-gated channel subfamily KQT member 1 (Homo sapiens) (UniProt P51787). In words: KCNQ1 channel current potentiators, confirmation, orthogonal assay for KCNQ1 potentiator project, IonWorks patch clamp, KCNQ1-CHO cells (AID 493184;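 active = current rise at least 3 SD above the untreated control mean in each of two repeat wells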;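 for current potentiation: percent change of the same well's current before compound addition so 0% = no change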). The conditions noted are these: automated patch clamp current, at 10 µM; active compounds read high. The method, boiled down: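 assay system = KCNQ1-expressing CHO cells | medium = external bath solution at pH 7.4 | probe or stimulus = 2,000 ms depolarization, -90 to +40 mV | compound dosing = 10 µM final, single point | measured by = automated voltage clamp, amphotericin B perforated patch | measure = percent current increase versus pre-compound level | replication = duplicates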

Chain of Potassium voltage-gated channel subfamily KQT member 1 (Homo sapiens) (P51787 whole entry, looked up): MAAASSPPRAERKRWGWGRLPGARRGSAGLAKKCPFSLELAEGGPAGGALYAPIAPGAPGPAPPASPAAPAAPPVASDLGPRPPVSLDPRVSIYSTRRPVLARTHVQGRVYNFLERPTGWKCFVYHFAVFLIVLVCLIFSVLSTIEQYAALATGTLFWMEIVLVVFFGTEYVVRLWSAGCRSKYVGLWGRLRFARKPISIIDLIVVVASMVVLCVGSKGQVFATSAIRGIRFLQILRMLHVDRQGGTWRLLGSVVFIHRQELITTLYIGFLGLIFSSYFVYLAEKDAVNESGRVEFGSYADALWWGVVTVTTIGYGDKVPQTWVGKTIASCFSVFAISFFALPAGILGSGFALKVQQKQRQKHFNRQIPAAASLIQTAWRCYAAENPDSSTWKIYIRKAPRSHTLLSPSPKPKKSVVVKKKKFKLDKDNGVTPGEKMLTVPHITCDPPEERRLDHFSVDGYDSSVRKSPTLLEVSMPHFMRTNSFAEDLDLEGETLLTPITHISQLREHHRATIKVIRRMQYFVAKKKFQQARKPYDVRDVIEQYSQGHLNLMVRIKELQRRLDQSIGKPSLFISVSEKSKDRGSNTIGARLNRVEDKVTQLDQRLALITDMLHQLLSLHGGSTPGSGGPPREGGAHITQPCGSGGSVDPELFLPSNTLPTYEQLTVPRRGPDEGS

`O=C(Nc1nnc(-c2ccc3c(c2)CCCC3)o1)c1ccccc1`: the activation in test [1] is 266% (active). The results for the potentiation in test [2] and in test [3] were 130% (active) and 400% (active), respectively. Moreover, the outcome in test [4] was inactive.

As to `CCC1CCCCN1C(=S)NC(=O)c1cccc([N+](=O)[O-])c1` (stereo not given), in test [1], the activation was 232% (active). Moreover, the potentiation in test [2] was 57% (active); in test [3], 284% (active). The outcome in test [4] was inactive.

In the case of `O=C(c1cccc(-c2ccccc2F)c1)N1CC[C@@H](N2CCC(O)CC2)[C@H](O)C1`, the outcome in test [1], in test [2], in test [3] and in test [4] was inactive.

As to `Fc1ccc(-c2csc(NC(=S)Nc3ccccc3)n2)cc1`, the activation in test [1] is 153% (active). In addition, the potentiation was 52.5% (active) in test [2] and 154% (active) in test [3]. Further, the outcome in test [4] was inactive.

For the compound `CC(C)Cn1c(=S)[nH]c2cc(Cl)ccc21`, the activation in test [1] is 196% (active). The potentiation is 70.5% (active) in test [2] and 225% (active) in test [3]. Besides, in test [4], the result was inactive.

For `CN(CC(=O)NCCc1ccc(F)cc1)Cc1cccc(Cl)c1`, the outcome in test [1], in test [2], in test [3] and in test [4] was inactive.

Take `Fc1ccc2nc(Nc3nc4c(F)cccc4s3)sc2c1`: the activation in test [1] is 144% (active). Also, the potentiation is 69.5% (active) in test [2] and 180% (active) in test [3]. Besides, the result in test [4] was inactive.

With `COC(=O)c1sc(-c2ccc(C(C)(C)C)cc2)cc1NC(=O)/C=C/C(=O)O`, the activation in test [1] is 427% (active). Moreover, the potentiation was 130% (active) in test [2] and 320% (active) in test [3]. In addition, the current potentiation in test [4] is 20.6% (active).

For the compound `CCc1ccc(S(=O)(=O)Nc2cc3c(cc2N2CCCCC2)n(C)c(=O)c(=O)n3C)cc1`, the outcome in test [1], in test [2], in test [3] and in test [4] was inactive.

`COc1cc(C2NC(=O)NC(O)(C(F)(F)F)C2C(C)=O)cc(OC)c1OC` (stereo not given): the outcome in test [1], in test [2], in test [3] and in test [4] was inactive.

For the compound `COCCN(CCOC)Cc1cc(=O)oc2cc3c(cc12)CCC3`, the activation in test [1] was 145% (active). For the same compound, the potentiation in test [2] was 45.5% (active). The result in test [3] and in test [4] was inactive.

For the compound `CCSc1nnc(NC(=O)[C@H](C)NC(=O)c2ccccc2Cl)s1`, the result in test [1], in test [2], in test [3] and in test [4] was inactive.

As to `CCn1nc(C)c(CNC(=O)C2CCC(=O)N(Cc3cccc(F)c3)C2)c1C` (stereo not given), the result in test [1], in test [2], in test [3] and in test [4] was inactive.

As to `Cc1cccc(CS(=O)(=O)c2ncc(CO)n2C)c1`, the outcome in test [1], in test [2], in test [3] and in test [4] was inactive.

`O=C(Cn1c(=O)oc2ccccc21)N1CCN(c2ccc(N3CCOCC3)nn2)CC1`: the outcome in test [1], in test [2], in test [3] and in test [4] was inactive.

As to `CSc1ccc(/C=N/n2c(Cc3ccc(Br)cc3)n[nH]c2=S)cc1`, the result in test [1] and in test [4] was inactive. Moreover, the potentiation in test [2] was 174% (active); in test [3] it was 168% (active).

Turning to `COc1cc(S(=O)(=O)Nc2cccnc2)ccc1Cl`, in test [1], the activation is 200% (active). Besides, the potentiation in test [2] was 64% (active); in test [3], 212% (active). Further, the result in test [4] was inactive.

For `O=C(Nc1nnc(-c2ccc(F)cc2)o1)c1cc(Cl)sc1Cl`, in test [1], the activation is 330% (active). The results for the potentiation in test [2] and in test [3] were 118% (active) and 284% (active), respectively. The result in test [4] was inactive.

Turning to `Cc1ccc(S(=O)(=O)Nc2cc(C(F)(F)F)ccc2N2CCOCC2)c(C)c1`, the outcome in test [1], in test [2], in test [3] and in test [4] was inactive.

On to `Cc1ccccc1C(=O)NCc1ccncc1`, for which the result in test [1], in test [2], in test [3] and in test [4] was inactive.

Regarding `COC(=O)c1ccsc1NC(=O)CN1CCN(Cc2ccc3c(c2)OCO3)CC1`, the result in test [1], in test [2], in test [3] and in test [4] was inactive.

In the case of `O=C(CCN1CCc2ccccc2CC1)c1ccc2c(c1)OCCO2`, the activation in test [1] was 150% (active). The potentiation was 38% (active) in test [2] and 176% (active) in test [3]. Further, in test [4], the outcome was inactive.

With `Cc1ccc(-c2csc3nc[nH]c(=S)c23)cc1C`, in test [1], the activation was 223% (active). In addition, the potentiation in test [2] is 56.5% (active); in test [3], 222% (active). Besides, the result in test [4] was inactive.

In the case of `CCC(C)(C)NC(=O)C(c1ccncc1)N(Cc1cccs1)C(=O)Cn1nnc2ccccc21` (stereo not given), the result in test [1], in test [2], in test [3] and in test [4] was inactive.

`COC(=O)c1ccc(CSc2ncnc3c2sc2nc(N4CCOCC4)c4c(c23)CCCC4)o1`: the outcome in test [1], in test [2], in test [3] and in test [4] was inactive.

With `S=c1[nH]nc(-c2ccc(Cl)cc2)n1/N=C/C=C/c1ccco1`, the activation in test [1] is 159% (active). Also, the potentiation in test [2] was 32% (active). Besides, the result in test [3] and in test [4] was inactive.

As to `O=C(NC(=S)N1CCN(c2ccccc2)CC1)c1c(F)cccc1F`, the result in test [1], in test [2], in test [3] and in test [4] was inactive.

`O=C1NN(c2ccccc2)C(=O)/C1=C\c1cccc(OC(=O)c2cccs2)c1`: the activation in test [1] is 187% (active). Further, the figures for the potentiation in test [2] and in test [3] were 61.5% (active) and 202% (active), respectively. The result in test [4] was inactive.

For the compound `COc1ccc(S(=O)(=O)NCCOc2ccccc2)cc1OC`, the result in test [1], in test [2], in test [3] and in test [4] was inactive.

As to `CCOC(=O)c1c(N2C(=O)Nc3ccccc3N2O)n[nH]c1-c1cccc(Cl)c1`, the outcome in test [1], in test [2], in test [3] and in test [4] was inactive.
